Experimental data from ChEMBL document CHEMBL1121902 (J Med Chem, 1981).
Counter-ions that a name gives are not always drawn.

Experiments:
Canis familiaris [1] = assay: Compound was tested for its ability to block isoproterenol-induced increases in heart rate(HR) in anesthetized dogs.; settings: Canis lupus familiaris, read-out: pA2 app (converted)
[2] = Partition coefficient (logD7.4); format: physicochemical; settings: octanol/water, pH 7.4
Procedure, shortened: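 Distribution between 1-octanol and 0.16 M pH 7.4 phosphate buffer (mutually presaturated). Compound at 10^-4 M in buffer was shaken 15 min with an equal volume of octanol, then centrifuged 10 min. Run in triplicate.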

Canis familiaris [3] = assay: Compound was tested for its ability to block isoproterenol-induced vasodilation in anesthetized dogs.; settings: Canis lupus familiaris, read-out: pA2 app (converted)
[4] = Beta adrenergic receptor antagonist potency relative to propranolol.; format: functional
Procedure, shortened: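 Pentobarbital-anesthetized mongrel dogs. Isoproterenol dose-response curves (heart rate, contractile force, femoral artery flow) repeated after cumulative doses of 10, 100 and 1000 µg/kg of racemic hydrochloride in isotonic saline. Apparent pA2 taken from the curve shifts. […] One compound per dog, four dogs each.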

Canis familiaris [5] = assay: Concentration required to decrease hindlimb perfusion pressure(55 mmHg) in anesthetized dogs after intra arterial administration.; format: functional, Canis lupus familiaris, Artery
Procedure, shortened: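 Anesthetized mongrel dogs, vascularly isolated pump-perfused hindlimb held at constant blood flow. Vascular resistance was read as change in perfusion pressure. Bolus intraarterial injections into the perfusion circuit, drugs in isotonic saline, rising doses with compound order randomized at each level. Dose to lower perfusion pressure by 55 mmHg was taken. Four dogs, mean ± SE.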

Canis familiaris [6] = species on record: Canis familiaris; assay: Vasodilator potency relative to propranolol.; format: functional, Canis lupus familiaris
Procedure, shortened: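 Anesthetized mongrel dogs with a vascularly isolated, pump-perfused hindlimb at constant blood flow; the read-out is the fall in perfusion pressure. Bolus intraarterial injections in isotonic saline into the perfusion system, lowest doses first, compound order randomized at each level; four dogs. Dose to lower pressure 55 mmHg determined.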

Canis familiaris [7] = assay: Compound was tested for its ability to block isoproterenol-induced contractile force in anesthetized dogs.; settings: Canis lupus familiaris, read-out: pA2 app (converted)

logD [2] | Relative potency [4] | Compound | Kb (Canis familiaris [1]) [nM] | Kb (Canis familiaris [3]) [nM] | Dose (Canis familiaris [5]) [mg] | Relative potency (Canis familiaris [6]) | Kb (Canis familiaris [7]) [nM]
1.66 | 0.03 | CC(C)NCC(O)COc1c(O)ccc2ccccc12 (stereo not given) | 1350 | 468 | 0.52 | 1.07 | 646
0.62 | 0.95 | CC(C)NCC(O)COc1cccc2ccc(O)cc12 (stereo not given) | 56.2 | 26.3 | 2.8 | 0.2 | 17.4
0.53 | 0.77 | CC(C)NCC(O)COc1ccc(O)c2ccccc12 (stereo not given) [4-HYDROXYPROPRANOLOL SULFATE] | 45.7 | 31.6 | 4.35 | 0.13 | 28.8
1.4 | 0.17 | CC(C)NCC(O)COc1cccc2cccc(O)c12 (stereo not given) | 229 | 55 | 0.58 | 0.94 | 155
 |  | CC(C)NCC(O)COc1cccc2ccccc12 (stereo not given) [PROPRANOLOL] |  |  | 0.55 |  | 
0.56 | 0.56 | CC(C)NCC(O)COc1cccc2c(O)cccc12 (stereo not given) | 75.9 | 20.9 | 1.95 | 0.28 | 32.4
0.46 | 3.82 | CC(C)NCC(O)COc1cccc2cc(O)ccc12 (stereo not given) | 9.77 | 4.47 | 2.45 | 0.22 | 4.37
0.57 | 0.16 | CC(C)NCC(O)COc1cc(O)cc2ccccc12 (stereo not given) | 288 | 58.9 | 10 | 0.06 | 107
